Measured values taken from ChEMBL document CHEMBL4689842, “EUbOPEN Chemogenomics Library wave 1” (2021).

Test system: HEK-293T
Assay: Multiplex assay against HEK293T;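 as to Population Tubulin-Different-Phenotype (%): share of the cells with healthy nuclei that show this phenotype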
Assay type: toxicity, cell-based
Settings: human
Method in brief: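 Imaging took place on a CQ1 microscope at 37°C and 5% CO2 once compound had been added to live cells stained at seeding with Hoechst33342, BioTracker Green Microtubule Cytoskeleton Dye, MitoTracker Red and Annexin V Alexa Fluor 680. CellPathfinder machine-learning gating classed cells as Hoechst high-intensity objects or normal cells, classed normal cells as having healthy, pyknosed or fragmented nuclei, and classed pyknosed cells as mitotic or apoptotic. Tubulin, mitochondrial-mass and membrane-permeability phenotypes are per cents of the healthy-nucleus cells.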

[1] = 12 h, 1 µM, compound concentration 1 uM, replicate 1
[2] = 12 h, 1 µM, compound concentration 1 uM, replicate 2
[3] = 12 h, 10 µM, compound concentration 10 uM, replicate 1
[4] = 12 h, 10 µM, compound concentration 10 uM, replicate 2
[5] = 24 h, 1 µM, compound concentration 1 uM, replicate 1
[6] = 24 h, 1 µM, compound concentration 1 uM, replicate 2
[7] = 24 h, 10 µM, compound concentration 10 uM, replicate 1
[8] = 24 h, 10 µM, compound concentration 10 uM, replicate 2
[9] = 48 h, 1 µM, compound concentration 1 uM, replicate 1
[10] = 48 h, 1 µM, compound concentration 1 uM, replicate 2
[11] = 48 h, 10 µM, compound concentration 10 uM, replicate 1
[12] = 48 h, 10 µM, compound concentration 10 uM, replicate 2

Cc1cc(C)cc(-c2cnc3cc(Cl)c(-c4cccc(O)c4)cc3c2OCCCN)c1
Population Apoptotic (%) [1]: 53%
Population Fragmented Nuclei (%) [1]: 11%
Population Healthy Nuclei (%) [1]: 40%
Population Hoechst High Intensity Objects (%) [1]: 10%
Population Membrane Permeable-Phenotype (%) [1]: 3%
Population Mitochondria Different-Phenotype (%) [1]: 95%
Population Mitotic Cells (%) [1]: 46%
Population Normal (%) [1]: 89%
Population Pyknosed Nuclei (%) [1]: 47%
Population Tubulin-Different-Phenotype (%) [1]: 92%
Total Cell Count [1]: 349
Population Apoptotic (%) [2]: 31%
Population Fragmented Nuclei (%) [2]: 5%
Population Healthy Nuclei (%) [2]: 43%
Population Hoechst High Intensity Objects (%) [2]: 3%
Population Membrane Permeable-Phenotype (%) [2]: 6%
Population Mitochondria Different-Phenotype (%) [2]: 66%
Population Mitotic Cells (%) [2]: 68%
Population Normal (%) [2]: 96%
Population Pyknosed Nuclei (%) [2]: 50%
Population Tubulin-Different-Phenotype (%) [2]: 63%
Total Cell Count [2]: 251
Population Apoptotic (%) [3]: 70%
Population Fragmented Nuclei (%) [3]: 23%
Population Healthy Nuclei (%) [3]: 1%
Population Hoechst High Intensity Objects (%) [3]: 13%
Population Membrane Permeable-Phenotype (%) [3]: 33%
Population Mitochondria Different-Phenotype (%) [3]: 33%
Population Mitotic Cells (%) [3]: 29%
Population Normal (%) [3]: 86%
Population Pyknosed Nuclei (%) [3]: 74%
Population Tubulin-Different-Phenotype (%) [3]: 66%
Total Cell Count [3]: 226
Population Apoptotic (%) [4]: 90%
Population Fragmented Nuclei (%) [4]: 5%
Population Healthy Nuclei (%) [4]: 18%
Population Hoechst High Intensity Objects (%) [4]: 3%
Population Membrane Permeable-Phenotype (%) [4]: 0%
Population Mitochondria Different-Phenotype (%) [4]: 91%
Population Mitotic Cells (%) [4]: 9%
Population Normal (%) [4]: 96%
Population Pyknosed Nuclei (%) [4]: 76%
Population Tubulin-Different-Phenotype (%) [4]: 97%
Total Cell Count [4]: 192
Population Apoptotic (%) [5]: 53%
Population Fragmented Nuclei (%) [5]: 15%
Population Healthy Nuclei (%) [5]: 26%
Population Hoechst High Intensity Objects (%) [5]: 12%
Population Membrane Permeable-Phenotype (%) [5]: 1%
Population Mitochondria Different-Phenotype (%) [5]: 98%
Population Mitotic Cells (%) [5]: 46%
Population Normal (%) [5]: 87%
Population Pyknosed Nuclei (%) [5]: 57%
Population Tubulin-Different-Phenotype (%) [5]: 90%
Total Cell Count [5]: 358
Population Apoptotic (%) [6]: 39%
Population Fragmented Nuclei (%) [6]: 6%
Population Healthy Nuclei (%) [6]: 56%
Population Hoechst High Intensity Objects (%) [6]: 2%
Population Mitochondria Different-Phenotype (%) [6]: 81%
Population Mitotic Cells (%) [6]: 60%
Population Normal (%) [6]: 97%
Population Pyknosed Nuclei (%) [6]: 36%
Population Tubulin-Different-Phenotype (%) [6]: 79%
Total Cell Count [6]: 296
Population Apoptotic (%) [7]: 77%
Population Fragmented Nuclei (%) [7]: 22%
Population Healthy Nuclei (%) [7]: 1%
Population Hoechst High Intensity Objects (%) [7]: 12%
Population Membrane Permeable-Phenotype (%) [7]: 0%
Population Mitochondria Different-Phenotype (%) [7]: 66%
Population Mitotic Cells (%) [7]: 22%
Population Normal (%) [7]: 87%
Population Pyknosed Nuclei (%) [7]: 76%
Population Tubulin-Different-Phenotype (%) [7]: 66%
Total Cell Count [7]: 232
Population Apoptotic (%) [8]: 94%
Population Fragmented Nuclei (%) [8]: 6%
Population Healthy Nuclei (%) [8]: 9%
Population Hoechst High Intensity Objects (%) [8]: 8%
Population Membrane Permeable-Phenotype (%) [8]: 6%
Population Mitochondria Different-Phenotype (%) [8]: 75%
Population Mitotic Cells (%) [8]: 5%
Population Normal (%) [8]: 91%
Population Pyknosed Nuclei (%) [8]: 83%
Population Tubulin-Different-Phenotype (%) [8]: 75%
Total Cell Count [8]: 183
Population Apoptotic (%) [9]: 51%
Population Fragmented Nuclei (%) [9]: 17%
Population Healthy Nuclei (%) [9]: 13%
Population Hoechst High Intensity Objects (%) [9]: 18%
Population Membrane Permeable-Phenotype (%) [9]: 0%
Population Mitochondria Different-Phenotype (%) [9]: 87%
Population Mitotic Cells (%) [9]: 48%
Population Normal (%) [9]: 81%
Population Pyknosed Nuclei (%) [9]: 68%
Population Tubulin-Different-Phenotype (%) [9]: 75%
Total Cell Count [9]: 352
Population Apoptotic (%) [10]: 33%
Population Fragmented Nuclei (%) [10]: 5%
Population Healthy Nuclei (%) [10]: 75%
Population Hoechst High Intensity Objects (%) [10]: 6%
Population Membrane Permeable-Phenotype (%) [10]: 3%
Population Mitochondria Different-Phenotype (%) [10]: 55%
Population Mitotic Cells (%) [10]: 66%
Population Normal (%) [10]: 93%
Population Pyknosed Nuclei (%) [10]: 19%
Population Tubulin-Different-Phenotype (%) [10]: 69%
Total Cell Count [10]: 406
Population Apoptotic (%) [11]: 80%
Population Fragmented Nuclei (%) [11]: 27%
Population Healthy Nuclei (%) [11]: 1%
Population Hoechst High Intensity Objects (%) [11]: 16%
Population Membrane Permeable-Phenotype (%) [11]: 0%
Population Mitochondria Different-Phenotype (%) [11]: 50%
Population Mitotic Cells (%) [11]: 19%
Population Normal (%) [11]: 83%
Population Pyknosed Nuclei (%) [11]: 71%
Population Tubulin-Different-Phenotype (%) [11]: 50%
Total Cell Count [11]: 238
Population Apoptotic (%) [12]: 96%
Population Fragmented Nuclei (%) [12]: 15%
Population Healthy Nuclei (%) [12]: 14%
Population Hoechst High Intensity Objects (%) [12]: 7%
Population Membrane Permeable-Phenotype (%) [12]: 12%
Population Mitochondria Different-Phenotype (%) [12]: 79%
Population Mitotic Cells (%) [12]: 3%
Population Normal (%) [12]: 92%
Population Pyknosed Nuclei (%) [12]: 70%
Population Tubulin-Different-Phenotype (%) [12]: 83%
Total Cell Count [12]: 179

CCN(CC)CCCCNc1ncc2cc(-c3cc(OC)cc(OC)c3)c(NC(=O)NC(C)(C)C)nc2n1 [PD-173074]
Population Apoptotic (%) [1]: 8%
Population Fragmented Nuclei (%) [1]: 79%
Population Healthy Nuclei (%) [1]: 8%
Population Hoechst High Intensity Objects (%) [1]: 69%
Population Membrane Permeable-Phenotype (%) [1]: 15%
Population Mitochondria Different-Phenotype (%) [1]: 31%
Population Mitotic Cells (%) [1]: 91%
Population Normal (%) [1]: 30%
Population Pyknosed Nuclei (%) [1]: 11%
Population Tubulin-Different-Phenotype (%) [1]: 42%
Total Cell Count [1]: 685
Population Apoptotic (%) [2]: 6%
Population Fragmented Nuclei (%) [2]: 80%
Population Healthy Nuclei (%) [2]: 1%
Population Hoechst High Intensity Objects (%) [2]: 80%
Population Membrane Permeable-Phenotype (%) [2]: 66%
Population Mitochondria Different-Phenotype (%) [2]: 0%
Population Mitotic Cells (%) [2]: 93%
Population Normal (%) [2]: 19%
Population Pyknosed Nuclei (%) [2]: 17%
Population Tubulin-Different-Phenotype (%) [2]: 66%
Total Cell Count [2]: 917
Population Fragmented Nuclei (%) [3]: 29%
Population Healthy Nuclei (%) [3]: 52%
Population Hoechst High Intensity Objects (%) [3]: 48%
Population Membrane Permeable-Phenotype (%) [3]: 26%
Population Mitochondria Different-Phenotype (%) [3]: 6%
Population Normal (%) [3]: 51%
Population Pyknosed Nuclei (%) [3]: 17%
Population Tubulin-Different-Phenotype (%) [3]: 33%
Total Cell Count [3]: 693
Population Apoptotic (%) [4]: 28%
Population Fragmented Nuclei (%) [4]: 7%
Population Healthy Nuclei (%) [4]: 85%
Population Hoechst High Intensity Objects (%) [4]: 42%
Population Membrane Permeable-Phenotype (%) [4]: 22%
Population Mitochondria Different-Phenotype (%) [4]: 24%
Population Mitotic Cells (%) [4]: 71%
Population Normal (%) [4]: 57%
Population Pyknosed Nuclei (%) [4]: 7%
Population Tubulin-Different-Phenotype (%) [4]: 71%
Total Cell Count [4]: 1213
Population Apoptotic (%) [5]: 32%
Population Fragmented Nuclei (%) [5]: 84%
Population Healthy Nuclei (%) [5]: 6%
Population Hoechst High Intensity Objects (%) [5]: 55%
Population Membrane Permeable-Phenotype (%) [5]: 36%
Population Mitochondria Different-Phenotype (%) [5]: 15%
Population Mitotic Cells (%) [5]: 68%
Population Normal (%) [5]: 44%
Population Pyknosed Nuclei (%) [5]: 8%
Population Tubulin-Different-Phenotype (%) [5]: 26%
Total Cell Count [5]: 629
Population Apoptotic (%) [6]: 0%
Population Fragmented Nuclei (%) [6]: 91%
Population Healthy Nuclei (%) [6]: 1%
Population Hoechst High Intensity Objects (%) [6]: 60%
Population Membrane Permeable-Phenotype (%) [6]: 0%
Population Mitochondria Different-Phenotype (%) [6]: 20%
Population Mitotic Cells (%) [6]: 100%
Population Normal (%) [6]: 39%
Population Pyknosed Nuclei (%) [6]: 6%
Population Tubulin-Different-Phenotype (%) [6]: 60%
Total Cell Count [6]: 891
Population Apoptotic (%) [7]: 28%
Population Fragmented Nuclei (%) [7]: 17%
Population Healthy Nuclei (%) [7]: 71%
Population Hoechst High Intensity Objects (%) [7]: 36%
Population Membrane Permeable-Phenotype (%) [7]: 25%
Population Mitochondria Different-Phenotype (%) [7]: 9%
Population Mitotic Cells (%) [7]: 71%
Population Normal (%) [7]: 63%
Population Pyknosed Nuclei (%) [7]: 11%
Population Tubulin-Different-Phenotype (%) [7]: 50%
Total Cell Count [7]: 733
Population Apoptotic (%) [8]: 15%
Population Fragmented Nuclei (%) [8]: 16%
Population Healthy Nuclei (%) [8]: 80%
Population Hoechst High Intensity Objects (%) [8]: 27%
Population Membrane Permeable-Phenotype (%) [8]: 20%
Population Mitochondria Different-Phenotype (%) [8]: 6%
Population Mitotic Cells (%) [8]: 85%
Population Normal (%) [8]: 72%
Population Pyknosed Nuclei (%) [8]: 2%
Population Tubulin-Different-Phenotype (%) [8]: 58%
Total Cell Count [8]: 1994
